Measured values as given in ChEMBL document CHEMBL1139317, “Design, synthesis and biological evaluation of novel bicyclo[1.1.1]pentane-based omega-acidic amino acids as glutamate receptors ligands” (Bioorg Med Chem, 2009).
pKi: −log10 of the molar value. The source made the active and inactive calls. The calls are words filed in the database; no cut-off is given here.

Experiments:
[1] = species on record: Rattus norvegicus; assay: Agonist activity at NMDA receptor in rat cortical membranes up to 1 mM by [3H]MK801 binding assay; assay type: cell membranes
How it was run: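 [3H]MK801 binding to rat cortical membranes; agonist action read as potentiation of [3H]MK801 binding relative to basal, with glutamate/glycine as reference stimulants of binding.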

[2] = Displacement of [3H]AMPA from AMPA receptor in rat brain membranes; assay type: cell membranes
[3] = Displacement of [3H]kainic acid from kainate receptor in rat brain membranes; assay type: cell membranes
[4] = target: Metabotropic glutamate receptor 1 (Homo sapiens, UniProt Q13255); assay: Displacement of [3H]Quisqualate from human mGluR1A receptor expressed in BHK cells; assay type: cell-based
[5] = target: Metabotropic glutamate receptor 5 (Homo sapiens, UniProt P41594); assay: Displacement of [3H]Quisqualate from human mGluR5 receptor expressed in BHK cells; assay type: cell-based
[6] = target: T1, Glutamate NMDA receptor (Rattus norvegicus) (UniProt P35439+Q00959+Q00960+Q00961+Q62645+Q8VHN2+Q9R1M7); assay: Antagonist activity at NMDA receptor in rat cortical membranes assessed as inhibition of [3H]MK801 binding in presence of glutamate and glycine; assay type: cell membranes
[7] = target: T1, Glutamate NMDA receptor (Rattus norvegicus); details: Brain, Brain membranes
[8] = target: Glutamate NMDA receptor
[9] = target: Metabotropic glutamate receptor 4 (Homo sapiens, UniProt Q14833); assay: Displacement of [3H]L-AP4 from human mGluR4 receptor expressed in BHK cells
[10] = target: Metabotropic glutamate receptor 2 (Homo sapiens, UniProt Q14416); assay: Displacement of [3H]LY341495 from human mGluR2 receptor expressed in BHK cells
Sequence of Metabotropic glutamate receptor 2 (Q14416 whole entry): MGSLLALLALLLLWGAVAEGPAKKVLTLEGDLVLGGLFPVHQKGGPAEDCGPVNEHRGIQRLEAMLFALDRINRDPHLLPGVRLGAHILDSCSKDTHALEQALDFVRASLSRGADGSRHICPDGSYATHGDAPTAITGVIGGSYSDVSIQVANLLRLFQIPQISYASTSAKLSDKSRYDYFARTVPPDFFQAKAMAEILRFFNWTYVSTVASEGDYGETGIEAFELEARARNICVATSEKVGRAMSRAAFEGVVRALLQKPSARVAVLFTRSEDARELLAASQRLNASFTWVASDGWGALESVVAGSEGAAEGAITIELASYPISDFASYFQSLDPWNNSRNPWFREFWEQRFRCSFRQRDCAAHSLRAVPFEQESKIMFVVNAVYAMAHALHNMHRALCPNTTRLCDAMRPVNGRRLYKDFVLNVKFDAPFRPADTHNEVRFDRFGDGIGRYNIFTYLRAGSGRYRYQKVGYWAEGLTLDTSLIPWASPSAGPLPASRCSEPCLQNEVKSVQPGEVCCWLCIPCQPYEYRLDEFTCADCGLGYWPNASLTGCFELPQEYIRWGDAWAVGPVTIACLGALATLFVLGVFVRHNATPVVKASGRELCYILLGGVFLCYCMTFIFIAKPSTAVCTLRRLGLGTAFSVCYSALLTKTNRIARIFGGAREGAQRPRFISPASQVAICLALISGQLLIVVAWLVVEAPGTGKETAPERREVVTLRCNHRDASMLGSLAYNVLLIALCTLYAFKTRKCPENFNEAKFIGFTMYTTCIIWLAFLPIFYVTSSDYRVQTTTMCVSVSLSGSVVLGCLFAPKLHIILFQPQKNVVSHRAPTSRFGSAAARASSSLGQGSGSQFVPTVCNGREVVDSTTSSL

Sequence of Metabotropic glutamate receptor 5 (P41594 whole entry): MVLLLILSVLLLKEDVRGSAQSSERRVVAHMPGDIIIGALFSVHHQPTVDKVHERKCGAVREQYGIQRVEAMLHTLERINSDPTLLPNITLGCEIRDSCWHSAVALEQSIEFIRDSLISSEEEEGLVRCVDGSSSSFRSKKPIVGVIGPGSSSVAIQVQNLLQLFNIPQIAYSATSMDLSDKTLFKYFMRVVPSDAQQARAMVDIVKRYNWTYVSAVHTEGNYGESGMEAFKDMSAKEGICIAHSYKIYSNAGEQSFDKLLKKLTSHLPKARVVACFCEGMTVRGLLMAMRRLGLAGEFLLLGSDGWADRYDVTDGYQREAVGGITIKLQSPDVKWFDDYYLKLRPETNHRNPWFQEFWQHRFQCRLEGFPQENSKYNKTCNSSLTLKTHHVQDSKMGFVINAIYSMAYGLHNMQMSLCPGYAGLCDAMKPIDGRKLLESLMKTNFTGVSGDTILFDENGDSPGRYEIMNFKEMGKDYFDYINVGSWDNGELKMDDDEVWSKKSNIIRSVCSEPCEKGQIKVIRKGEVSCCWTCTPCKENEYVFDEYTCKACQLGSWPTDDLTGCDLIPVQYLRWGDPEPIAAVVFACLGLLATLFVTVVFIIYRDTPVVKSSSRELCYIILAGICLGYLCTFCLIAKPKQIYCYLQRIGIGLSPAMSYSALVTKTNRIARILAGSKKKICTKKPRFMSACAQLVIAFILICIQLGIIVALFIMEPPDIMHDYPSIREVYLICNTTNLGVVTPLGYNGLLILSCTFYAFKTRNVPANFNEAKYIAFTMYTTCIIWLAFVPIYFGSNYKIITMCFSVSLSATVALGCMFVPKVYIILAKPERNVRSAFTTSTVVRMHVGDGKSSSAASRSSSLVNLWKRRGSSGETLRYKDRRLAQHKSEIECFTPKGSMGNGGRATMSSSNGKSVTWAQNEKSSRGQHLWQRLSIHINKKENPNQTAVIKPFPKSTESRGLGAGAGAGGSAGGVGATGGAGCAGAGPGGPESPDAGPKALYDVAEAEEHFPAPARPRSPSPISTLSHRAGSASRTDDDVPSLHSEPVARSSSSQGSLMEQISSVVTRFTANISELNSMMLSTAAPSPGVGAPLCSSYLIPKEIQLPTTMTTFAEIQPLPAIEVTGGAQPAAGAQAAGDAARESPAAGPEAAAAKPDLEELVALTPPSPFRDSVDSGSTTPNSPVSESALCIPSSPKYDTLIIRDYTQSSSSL
Sequence of Metabotropic glutamate receptor 4 (Q14833 whole entry): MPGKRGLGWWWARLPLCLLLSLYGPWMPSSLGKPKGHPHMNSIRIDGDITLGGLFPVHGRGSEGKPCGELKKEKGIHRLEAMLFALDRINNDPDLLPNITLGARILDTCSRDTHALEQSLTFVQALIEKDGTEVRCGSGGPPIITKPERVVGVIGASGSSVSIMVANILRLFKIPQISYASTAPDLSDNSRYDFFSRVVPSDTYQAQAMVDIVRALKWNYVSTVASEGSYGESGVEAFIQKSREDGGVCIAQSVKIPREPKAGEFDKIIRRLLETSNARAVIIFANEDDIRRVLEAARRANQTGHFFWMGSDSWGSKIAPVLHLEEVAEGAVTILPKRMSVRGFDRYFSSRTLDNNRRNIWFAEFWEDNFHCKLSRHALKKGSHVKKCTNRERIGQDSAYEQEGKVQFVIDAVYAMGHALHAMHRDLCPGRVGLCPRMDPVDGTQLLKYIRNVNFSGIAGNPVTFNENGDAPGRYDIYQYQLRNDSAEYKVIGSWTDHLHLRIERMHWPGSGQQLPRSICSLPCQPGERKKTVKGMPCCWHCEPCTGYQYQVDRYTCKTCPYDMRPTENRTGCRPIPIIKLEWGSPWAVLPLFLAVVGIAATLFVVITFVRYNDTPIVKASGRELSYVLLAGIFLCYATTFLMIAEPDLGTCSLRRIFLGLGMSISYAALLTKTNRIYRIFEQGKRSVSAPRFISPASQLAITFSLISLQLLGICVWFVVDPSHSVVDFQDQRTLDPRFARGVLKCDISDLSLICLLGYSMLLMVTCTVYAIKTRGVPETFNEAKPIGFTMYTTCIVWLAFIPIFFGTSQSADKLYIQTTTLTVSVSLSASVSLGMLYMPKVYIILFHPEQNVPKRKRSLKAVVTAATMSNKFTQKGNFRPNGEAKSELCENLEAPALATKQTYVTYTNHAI
Sequence of Metabotropic glutamate receptor 1 (Q13255 whole entry): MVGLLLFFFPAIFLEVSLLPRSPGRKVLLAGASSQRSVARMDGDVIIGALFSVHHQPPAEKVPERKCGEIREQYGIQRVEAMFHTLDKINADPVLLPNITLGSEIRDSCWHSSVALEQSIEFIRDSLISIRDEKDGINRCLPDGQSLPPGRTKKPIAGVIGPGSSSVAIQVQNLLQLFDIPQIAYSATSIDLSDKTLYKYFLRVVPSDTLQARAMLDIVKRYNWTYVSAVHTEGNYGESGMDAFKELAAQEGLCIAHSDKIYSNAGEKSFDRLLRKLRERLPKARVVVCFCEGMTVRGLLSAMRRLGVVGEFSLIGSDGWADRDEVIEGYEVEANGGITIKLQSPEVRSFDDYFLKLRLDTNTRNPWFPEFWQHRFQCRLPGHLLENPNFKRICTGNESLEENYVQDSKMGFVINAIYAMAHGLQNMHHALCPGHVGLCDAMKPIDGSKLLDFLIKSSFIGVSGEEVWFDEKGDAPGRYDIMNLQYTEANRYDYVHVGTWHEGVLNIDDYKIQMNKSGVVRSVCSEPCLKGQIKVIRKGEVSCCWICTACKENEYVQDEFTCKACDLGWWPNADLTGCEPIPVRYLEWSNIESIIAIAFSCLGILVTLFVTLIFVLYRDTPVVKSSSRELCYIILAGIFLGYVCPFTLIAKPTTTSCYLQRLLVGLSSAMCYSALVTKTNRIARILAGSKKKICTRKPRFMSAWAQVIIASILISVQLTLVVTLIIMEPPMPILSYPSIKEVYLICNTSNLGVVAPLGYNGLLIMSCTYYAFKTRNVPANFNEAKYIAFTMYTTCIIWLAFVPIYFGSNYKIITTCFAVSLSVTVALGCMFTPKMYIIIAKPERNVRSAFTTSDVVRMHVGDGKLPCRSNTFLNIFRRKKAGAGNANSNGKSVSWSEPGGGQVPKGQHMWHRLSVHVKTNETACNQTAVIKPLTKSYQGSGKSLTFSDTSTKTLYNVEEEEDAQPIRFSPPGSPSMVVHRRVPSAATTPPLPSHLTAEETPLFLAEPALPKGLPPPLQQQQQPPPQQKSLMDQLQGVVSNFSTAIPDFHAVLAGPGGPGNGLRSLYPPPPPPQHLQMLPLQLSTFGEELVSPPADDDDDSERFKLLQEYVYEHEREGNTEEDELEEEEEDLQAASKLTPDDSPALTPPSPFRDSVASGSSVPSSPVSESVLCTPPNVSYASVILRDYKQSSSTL

Compound	Activity [1]	pKi [2]	pKi [3]	pKi [4]	pKi [5]	Activity [6]	logKi [7]	pKi [8]	pKi [9]	pKi [10]
N[C@H](CC12CC(C(=O)O)(C1)C2)C(=O)O	inactive	< 3.52	< 3.52	3.68	3.47	inactive	1.46	4.54	< 3.00	< 3.00
N[C@@H](CC12CC(C(=O)O)(C1)C2)C(=O)O	inactive	< 3.52	< 3.52	< 3.00	< 3.52	inactive	2.48	< 3.52	< 3.00	< 3.00
N[C@@H](CCP(=O)(O)O)C(=O)O		< 3.00	< 3.00	< 3.00	< 3.00			< 3.52	6.80	< 3.00
O=C(O)[C@H]1CN(CCCP(=O)(O)O)CCN1						103 nM				
